The source made the active and inactive calls.
Tests used:
Mus musculus [1] = species on record: Mus musculus; assay: Protective index, ratio of TD50 for C57B/6 mouse by rotarod test to ED50 for C57B/6 mouse by MES test; format: functional
Mus musculus [2] = assay: Anticonvulsant activity against MES-induced seizure in ip dosed C57B/6 mouse by MES test; format: functional; conditions: C57B/6, ip
Outline: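 Mice, groups of 10, given a range of intraperitoneal doses until at least three points fell within 10–90% protection. MES was tested 30 min after dosing, with current applied via corneal electrodes for 0.2 s. Protection was defined as abolition of the hind-leg tonic maximal extension.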

[3] = Neurotoxicity in ip dosed C57B/6 mouse after 30 mins by rotarod test; format: toxicity, organism-based; conditions: in vivo
Outline: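 Mice, groups of 10, given a range of ip doses to define 10–90% minimal neurotoxicity. At 30 min after dosing, each mouse was placed on a 1-in. knurled rod rotating at 6 rpm for 1 min. Neurotoxicity meant failure to keep equilibrium in each of three trials.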

Mus musculus [4] = species on record: Mus musculus; assay: Anticonvulsant activity against thiosemicarbazide-induced seizure in C57B/6 mouse; format: functional
Outline: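 Thiosemicarbazide 50 mg/kg ip, a fully convulsant dose, was given 1 h after test treatment. Latency and duration of convulsions, plus lethality latency and percentage, were recorded over 2 h 30 min. ED50 was the dose preventing tonic convulsions in 50% of treated animals.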

Mus musculus [5] = assay: Anticonvulsant activity against strychnine-induced seizure in C57B/6 mouse at 300 mg/kg; format: functional, organism-based; parameters: dose 300 mg/kg
Outline: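 Strychnine chlorhydrate in saline (1.2 mg/mL, 1 mL/kg) was given sc as a 100%-convulsant dose after compound pretreatment, with the compound tested at 300 mg/kg. Mice were housed individually and observed for 30 min, recording seizure onset time, number of tonic seizures and lethality.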

Mus musculus [6] = species on record: Mus musculus; assay: Anticonvulsant activity against pentylenetetrazole-induced seizure in C57B/6 mouse; format: functional
Outline: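 Pentylenetetrazole 85 mg/kg sc, a dose giving 100% convulsions, was given 30 min after test treatment. Latency and duration of convulsions, plus latency and percentage of lethality, were recorded over the following 1 h. ED50 was the dose preventing tonic convulsions in 50% of treated animals.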

Mus musculus [7] = species on record: Mus musculus; assay: Anticonvulsant activity against isoniazid-induced seizure in C57B/6 mouse; format: functional
Outline: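 Isoniazid was given ip at 250 mg/kg, a dose set by a dose–percent effect curve to convulse 100% of animals. Test compounds were given beforehand. ED50 was the dose protecting 50% of animals from tonic convulsions.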

Mus musculus [8] = species on record: Mus musculus; assay: Anticonvulsant activity against 3-mercaptopropionic acid-induced seizure in C57B/6 mouse; format: functional
Outline: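 3-Mercaptopropionic acid 40 mg/kg in saline was injected sc 1 h after test treatment. Convulsion latency and duration, plus lethality latency and percentage, were recorded over 1 h. ED50 was the dose preventing tonic convulsions in 50% of treated animals.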

Row | SMILES | Ratio TD50/ED50 (Mus musculus [1]) | ED50 (Mus musculus [2]) | TD50 at 0.5 h [3] | ED50 (Mus musculus [4]) | Activity (Mus musculus [5]) | ED50 (Mus musculus [6]) | ED50 (Mus musculus [7]) | ED50 (Mus musculus [8])
1 | CCc1nncn1-c1ccc(OCc2ccc3c(c2)OCO3)cc1 | 9.4 | 20.1 mg/kg | 189 mg/kg |  |  |  |  | 
2 | CCc1nncn1-c1ccc(OCc2ccc(Cl)cc2)cc1 | 10.4 | 19.7 mg/kg | 137 mg/kg |  |  |  |  | 
3 | CCCCOc1ccc(-n2cnnc2CC)cc1 |  | > 100 mg/kg |  |  |  |  |  | 
4 | CCc1nncn1-c1ccc(OCc2ccccc2)cc1 | 4.9 | 20.8 mg/kg | 102 mg/kg |  |  |  |  | 
5 | CCc1nncn1-c1ccc(OCc2c(F)cccc2F)cc1 | 6.9 | 15.8 mg/kg | 109 mg/kg |  |  |  |  | 
6 | CCc1nncn1-c1ccc(OCc2ccc(OC)cc2)cc1 | 8.3 | 15.8 mg/kg | 132 mg/kg |  |  |  |  | 
7 | CCc1nncn1-c1ccc(OCc2c(Cl)cccc2Cl)cc1 | 8.3 | 15.8 mg/kg | 132 mg/kg |  |  |  |  | 
8 | CCCCCCCCCCCCOc1ccc(-n2cnnc2CC)cc1 |  | > 100 mg/kg |  |  |  |  |  | 
9 | CCCCCCOc1ccc(-n2cnnc2CC)cc1 | 4.7 | 13.2 mg/kg | 62.1 mg/kg |  |  |  |  | 
10 | CCCOc1ccc(-n2cnnc2CC)cc1 |  | > 100 mg/kg |  |  |  |  |  | 
11 | Cc1ccc(COc2ccc3c(c2)CCc2nncn2-3)cc1 | 3.2 | 20.5 mg/kg | 65.8 mg/kg |  |  |  |  | 
12 | CCc1nncn1-c1ccc(OCc2ccccc2Cl)cc1 | 5.8 | 13.2 mg/kg | 76.1 mg/kg |  |  |  |  | 
13 | CCc1nncn1-c1ccc(OCc2ccccc2F)cc1 | 2.9 | 21.2 mg/kg | 61.5 mg/kg |  |  |  |  | 
14 | CCOc1ccc(-n2cnnc2CC)cc1 |  | > 100 mg/kg |  |  |  |  |  | 
15 | CCCCCCOc1ccc2c(c1)CCc1nncn1-2 | 2.2 | 13.5 mg/kg | 30.3 mg/kg |  |  |  |  | 
16 | c1ccc(COc2ccc3c(c2)CCc2nncn2-3)cc1 | 3.5 | 17.3 mg/kg | 61.4 mg/kg |  |  |  |  | 
17 | Fc1ccc(COc2ccc3c(c2)CCc2nncn2-3)cc1 | 4.6 | 11.8 mg/kg | 54.5 mg/kg |  |  |  |  | 
18 | CCc1nncn1-c1ccc(OCc2ccc(F)cc2)cc1 | 4 | 22.8 mg/kg | 91.3 mg/kg |  |  |  |  | 
19 | CCc1nncn1-c1ccc(OCc2cccc(F)c2)cc1 | 4 | 22.8 mg/kg | 91.2 mg/kg |  |  |  |  | 
20 | CCc1nncn1-c1ccc(OCc2ccc(C)cc2)cc1 | 4 | 25.5 mg/kg | 101 mg/kg |  |  |  |  | 
21 | CCCCCCCCOc1ccc(-n2cnnc2CC)cc1 | 9.3 | 8.8 mg/kg | 82.2 mg/kg | 31.7 mg/kg | inactive | 26.4 mg/kg | 38.1 mg/kg | 22.8 mg/kg
22 | CCCCCCCOc1ccc(-n2cnnc2CC)cc1 | 5.5 | 8.3 mg/kg | 45.6 mg/kg |  |  |  |  | 
23 | CCc1nncn1-c1ccc(OCc2cccc(Cl)c2)cc1 | 4 | 27.4 mg/kg | 110 mg/kg |  |  |  |  | 

Source: ChEMBL document CHEMBL1137442, “Synthesis and anticonvulsant evaluation of 4-(4-alkoxylphenyl)-3-ethyl-4H-1,2,4-triazoles as open-chain analogues of 7-alkoxyl-4,5-dihydro[1,2,4]triazolo[4,3-a]quinolines” (Bioorg Med Chem, 2007)
